How the values were obtained:
HCT-116 = experiment: Antiproliferative activity against human HCT116 cells; type: functional
Summary of the method: (§1)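 Profiled in the National Cancer Institute 60 cancer cell line screen. Reported GI50 is the concentration giving 50% growth inhibition, TGI the concentration giving total growth inhibition, and LC50 the concentration giving 50% net cell killing. Values are averages ± SEM from two independent determinations.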

HT-29 = experiment: Antiproliferative activity against human HT-29 cells; type: functional; summary of the method: as §1
SK-MEL-2 = experiment: Antiproliferative activity against human SK-MEL-2 cells; type: functional; summary of the method: as §1
[1] = Antiproliferative activity against human MOLT4 cells; type: functional; summary of the method: as §1
A498 = experiment: Antiproliferative activity against human A498 cells; type: functional; summary of the method: as §1
SN12C = experiment: Antiproliferative activity against human SN12C cells; type: functional; summary of the method: as §1
786-0 = experiment: Antiproliferative activity against human 786-0 cells; type: functional; summary of the method: as §1
MDA-MB-435 = experiment: Antiproliferative activity against human MDA-MB-435 cells; type: functional; summary of the method: as §1
K562 = experiment: Antiproliferative activity against human K562 cells; type: functional; summary of the method: as §1
[2] = Antiproliferative activity against human Hs 578T cells; type: functional; summary of the method: as §1
[3] = Antiproliferative activity against human HCC2998 cells; type: functional; summary of the method: as §1
DU-145 = experiment: Antiproliferative activity against human DU145 cells; type: functional; summary of the method: as §1
ACHN = experiment: Antiproliferative activity against human ACHN cells; type: functional; summary of the method: as §1
[4] = Antiproliferative activity against human RXF393 cells; type: functional; summary of the method: as §1
[5] = Antiproliferative activity against human HOP92 cells; type: functional; summary of the method: as §1
A549 = experiment: Antiproliferative activity against human A549/ATCC cells; type: functional; summary of the method: as §1
NCI-H226 = experiment: Antiproliferative activity against human NCI-H226 cells; type: functional; summary of the method: as §1
MDA-MB-231 = experiment: Antiproliferative activity against human MDA-MB-231 cells; type: functional; summary of the method: as §1
T47D = experiment: Antiproliferative activity against human T47D cells; type: functional
Summary of the method: (§2)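 Run in the National Cancer Institute 60 cancer cell line panel. Read-outs: GI50, the concentration causing 50% growth inhibition; TGI, the concentration causing total growth inhibition; LC50, the concentration causing 50% net cell killing. Values are averages ± SEM from two independent determinations.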

TK-10 = experiment: Antiproliferative activity against human TK10 cells; type: functional; summary of the method: as §2
[6] = Antiproliferative activity against human SF539 cells; type: functional; summary of the method: as §1
OVCAR-3 = experiment: Antiproliferative activity against human OVCAR3 cells; type: functional; summary of the method: as §1
M14 = experiment: Antiproliferative activity against human M14 cells; type: functional; summary of the method: as §1
NCI-H522 = experiment: Antiproliferative activity against human NCI-H522 cells; type: functional; summary of the method: as §1
OVCAR-5 = experiment: Antiproliferative activity against human OVCAR5 cells; type: functional; summary of the method: as §1
U-251 = experiment: Antiproliferative activity against human U251 cells; type: functional; summary of the method: as §2
[7] = Apparent permeability of the compound from basolateral to apical side in human Caco2 cells; type: ADME, cell-based; details: Caco-2
CAKI-1 = experiment: Antiproliferative activity against human Caki1 cells; type: functional; summary of the method: as §1
SK-MEL-28 = experiment: Antiproliferative activity against human SK-MEL-28 cells; type: functional; summary of the method: as §1
OVCAR-4 = experiment: Antiproliferative activity against human OVCAR4 cells; type: functional; summary of the method: as §1
NCI-H23 = experiment: Antiproliferative activity against human NCI-H23 cells; type: functional; summary of the method: as §1
HCT-15 = experiment: Antiproliferative activity against human HCT15 cells; type: functional; summary of the method: as §1
[8] = read-out: LC50 (the source's name)

## C[C@H](NC(=O)[C@@H]1CSSC[C@@H](NC(=O)c2nc3ccccc3cc2O)C(=O)NCC(=O)N1C)c1ccccc1
HCT-116
  GI50: 1.8 µM
  TGI: 6 µM
HCT-116; [8]
  CC50: 18.3 µM
HT-29
  GI50: 1.2 µM
  TGI: 3.9 µM
HT-29; [8]
  CC50: 12.4 µM
SK-MEL-2
  GI50: 2.6 µM
  TGI: 10.1 µM
SK-MEL-2; [8]
  CC50: 27.1 µM
[1]; MOLT-4
  GI50: 0.9 µM
  TGI: 3.3 µM
[1]; MOLT-4, read-out: LC50 (the source's name)
  CC50: > 50 µM
A498
  GI50: 15 µM
  TGI: 33.5 µM
A498; [8]
  CC50: > 50 µM
SN12C
  GI50: 5.6 µM
  TGI: 14.1 µM
SN12C; [8]
  CC50: 35.4 µM
786-0
  GI50: 2.5 µM
  TGI: 9.8 µM
786-0; [8]
  CC50: 33.5 µM
MDA-MB-435
  GI50: 0.8 µM
  TGI: 6.6 µM
MDA-MB-435; [8]
  CC50: 22 µM
K562
  GI50: 0.7 µM
  TGI: 3.1 µM
K562; [8]
  CC50: > 50 µM
[2]
  GI50: 11.3 µM
  TGI: 34.5 µM
[2]; [8]
  CC50: > 50 µM
[3]; HCC 2998
  GI50: 7.9 µM
  TGI: 17.9 µM
[3]; HCC 2998, read-out: LC50 (the source's name)
  CC50: > 50 µM
DU-145
  GI50: 5.8 µM
  TGI: 12.7 µM
DU-145; [8]
  CC50: 27.7 µM
ACHN
  GI50: 4.9 µM
  TGI: 13 µM
ACHN; [8]
  CC50: 31.5 µM
[4]; RXF 393
  GI50: 1.3 µM
  TGI: 3.1 µM
[4]; RXF 393, read-out: LC50 (the source's name)
  CC50: 13 µM
[5]; HOP-92
  GI50: 9.7 µM
  TGI: 18.6 µM
[5]; HOP-92, read-out: LC50 (the source's name)
  CC50: 35.6 µM
A549
  GI50: 7.1 µM
  TGI: 15.7 µM
A549; [8]
  CC50: 35.3 µM
NCI-H226
  GI50: 8.9 µM
  TGI: 17.4 µM
NCI-H226; [8]
  CC50: 34.2 µM
MDA-MB-231
  GI50: 1.9 µM
  TGI: 7.9 µM
MDA-MB-231; [8]
  CC50: 26 µM
T47D
  GI50: 1.1 µM
  TGI: 3.8 µM
T47D; [8]
  CC50: 24.8 µM
TK-10
  GI50: 8.1 µM
  TGI: 15.4 µM
TK-10; [8]
  CC50: 29.7 µM
[6]; SF-539
  GI50: 2 µM
  TGI: 9.4 µM
[6]; SF-539, read-out: LC50 (the source's name)
  CC50: 27.3 µM
OVCAR-3
  GI50: 0.6 µM
  TGI: 1.4 µM
OVCAR-3; [8]
  CC50: 3.1 µM
M14
  GI50: 0.3 µM
  TGI: 10.3 µM
M14; [8]
  CC50: > 50 µM
NCI-H522
  GI50: 3.6 µM
  TGI: 10.5 µM
NCI-H522; [8]
  CC50: 29.1 µM
OVCAR-5
  GI50: 5.2 µM
  TGI: 12.6 µM
OVCAR-5; [8]
  CC50: 29.6 µM
U-251
  GI50: 2.5 µM
  TGI: 7.7 µM
U-251; [8]
  CC50: 20.4 µM
[7]
  Papp B→A: 0.062 ×10⁻⁶ cm/s
CAKI-1
  GI50: 7.3 µM
  TGI: 18.5 µM
CAKI-1; [8]
  CC50: 47.4 µM
SK-MEL-28
  GI50: 0.9 µM
  TGI: 9.9 µM
SK-MEL-28; [8]
  CC50: 31.8 µM
OVCAR-4
  GI50: 8 µM
  TGI: 18.4 µM
OVCAR-4; [8]
  CC50: 42.4 µM
NCI-H23
  GI50: 5.2 µM
  TGI: 12.6 µM
NCI-H23; [8]
  CC50: 29.7 µM
HCT-15
  GI50: 2.6 µM

Source: ChEMBL document CHEMBL3632499, “Synthesis and Antiproliferative Activity Evaluation of the Disulfide-Containing Cyclic Peptide Thiochondrilline C and Derivatives” (J Nat Prod, 2015)
